Data from ChEMBL document CHEMBL3272198, “Preparation and in vitro antifungal activities of some quinolizidine derived hemiaminals and beta-tert-amino sulfides” (1976).
The source made the active and inactive calls. No cut-off for these calls is given here.

How the values were obtained:
[1] = test system: Blastomyces dermatitidis; test: Antifungal activity against Blastomyces dermatitidis Gilchrist & Stokes isolate 1107 at 1 ug/ml after 1 week (reference value: 20 mm); type: functional, organism-based
Summary of the method: (§1)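 Mycelial phase grown on Sabouraud dextrose agar at 25°C. Agar pH was set to 6 before the test solution was added and was 5.0-5.5 after. Test solutions contained HOAc and Me2SO, and solvent and blank controls were included. Each quadrant was center-inoculated with a 2 × 2 mm piece of a 2-week-old mycelial culture. Colony diameter was measured weekly for 3 weeks and reported as total increments (mm). Duplicates were run.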

[2] = test system: Histoplasma capsulatum; test: Antifungal activity against Histoplasma capsulatum Darling isolate 1106 at 1 ug/ml after 3 weeks (reference value: 31 mm); type: functional; conditions: Darling isolate 1106, 504 h, read-out: DIZ
[3] = test system: Histoplasma capsulatum; test: Antifungal activity against Histoplasma capsulatum Darling isolate 1098 at 1 ug/ml after 2 weeks (reference value: 21 mm); type: functional; conditions: Darling isolate 1098, 336 h, read-out: DIZ
[4] = test system: Blastomyces dermatitidis; test: Antifungal activity against Blastomyces dermatitidis Gilchrist & Stokes isolate 1107 at 1 ug/ml after 2 weeks (reference value: 35 mm); type: functional; conditions: Gilchrist & Stokes isolate 1107, 336 h, read-out: DIZ; summary of the method: as §1
[5] = test system: Histoplasma capsulatum; test: Antifungal activity against Histoplasma capsulatum Darling isolate 1098 at 1 ug/ml after 1 week (reference value: 12 mm); type: functional; conditions: Darling isolate 1098, 168 h, read-out: DIZ
[6] = test system: Sporotrichum; test: Antifungal activity against Sporotrichum schenckii Hektoen & Perkins (1109) at 40 to 80 ug/ml after 2 weeks; type: functional, organism-based
Summary of the method: (§2)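 Compound in aqueous HOAc/Me2SO was filter-sterilized and mixed into melted (50°) Sabouraud dextrose agar. Agar pH was 7.0-7.5 before addition and 6.0-6.5 after, giving final levels of 10-100 μg/ml. Quadrant plates were center-inoculated with a 2 × 2 mm piece of a 2-week-old mycelial culture, sealed and kept at 25°C. Colony expansion was measured weekly, with solvent and blank controls, in duplicate.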

[7] = test system: Trichophyton rubrum; test: Antifungal activity against Trichophyton rubrum Castellani Sab.1112 at 40 to 80 ug/ml after 2 weeks; type: functional, organism-based; summary of the method: as §2

SMILES | Activity [1] | zone of inhibition at 1 µg/mL [2] | zone of inhibition at 1 µg/mL [3] | zone of inhibition at 1 µg/mL [4] | zone of inhibition at 1 µg/mL [5] | diameter of the inhibition zone (DIZ) [6] | diameter of the inhibition zone (DIZ) [7]
C[C@@H]1[C@H](O)[C@@H](C)/C=C/C=C/C=C/C=C/C=C/C=C/C=C/[C@H](O[C@@H]2O[C@H](C)[C@@H](O)[C@H](N)[C@@H]2O)C[C@@H]2O[C@](O)(C[C@@H](O)C[C@@H](O)[C@H](O)CC[C@@H](O)C[C@@H](O)CC(=O)O[C@H]1C)C[C@H](O)[C@H]2C(=O)O [AMPHOTERICIN B] | inactive | 24 mm | 19 mm | 19 mm | 9 mm | – | –
C[C@@H]1CC[C@@H](c2ccoc2)N2C(O)[C@@](C)(Sc3ccccc3)CC[C@@H]12 (some centres not stated) | – | – | – | – | – | Active | Active
